From PubChem BioAssay
An excerpt weighted towards active compounds, which were near 1.1% of everything screened.
Hep lipid drop: modulators of hepatic lipid droplet formation; AML12 mouse hepatocytes, oleate lipid droplets, BODIPY imaging; inhibition, % at 6.5 µM; 0.4% of 240,000 active; AID 1656;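 active means lipid droplet intensity inhibited by at least 50%, with more than 500 cells counted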
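Test system: AML12 hepatocytes (mouse); reagent: oleate loading, 100 µM; dosing: one dose, 6.5 µM compound; incubation: overnight exposure; signal: fluorescence imaging, 20x objective, two fields per well; read-out basis: % inhibition of corrected integrated BODIPY droplet signal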
Calb biofilm kill: mixture kills Candida albicans biofilm cells. 0.02% of 120,000 active. C. albicans biofilm persisters + clotrimazole, fluorescence viability; primary screen in compound mixtures of four per well. AID 1242. inhibition, % at 7.6 µM;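 active means inhibition above 30.3% in the primary screen of four-compound pools, then above 30% when the compound was retested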;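 further: compounds exposed to preformed 24 h biofilms for 48 h; 0% = untreated biofilm control and 100% = clotrimazole plus chlorhexidine kill blank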
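Probe or stimulus – Clotrimazole 50 µg/mL co-treatment · System – C. albicans biofilms · Schedule – 24 h biofilm formation, then 48 h compound exposure, 37 °C · Evaluation – percent inhibition of biofilm viability · Technique – 2-h Alamar Blue fluorescence, 535/590 nm excitation/emission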
Thrombin inh: blocks human thrombin protease activity; alpha-thrombin, Boc-VPR-AMC fluorogenic substrate cleavage; inhibition, % at 5 µM; 0.26% of 220,000 active; AID 1046;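 active means inhibition at or above 40%; inactive means inhibition below 40%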;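 further: 0% = enzyme with no compound and 100% = wells without enzyme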
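signal = AMC fluorescence, 355/460 nm | material = human alpha-thrombin enzyme | control set = enzyme without compound as high, wells lacking enzyme as low | times = reaction at room temperature | read-out basis = percent inhibition scaled between no-compound controls and no-enzyme blanks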
FXIa inh: factor XIa (human) inhibition; P03951; purified FXIa, Boc-Glu-Ala-Arg-AMC fluorogenic substrate; inhibition, % at 5 µM; 0.14% of 220,000 active; AID 798;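 active means inhibition of at least 40%; inactive means inhibition below 40%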;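 further: fluorescence of freed AMC excited at 355 nm; 0% = enzyme without compound and 100% = no enzyme blank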
Target sequence (P03951 19-387 limits assumed): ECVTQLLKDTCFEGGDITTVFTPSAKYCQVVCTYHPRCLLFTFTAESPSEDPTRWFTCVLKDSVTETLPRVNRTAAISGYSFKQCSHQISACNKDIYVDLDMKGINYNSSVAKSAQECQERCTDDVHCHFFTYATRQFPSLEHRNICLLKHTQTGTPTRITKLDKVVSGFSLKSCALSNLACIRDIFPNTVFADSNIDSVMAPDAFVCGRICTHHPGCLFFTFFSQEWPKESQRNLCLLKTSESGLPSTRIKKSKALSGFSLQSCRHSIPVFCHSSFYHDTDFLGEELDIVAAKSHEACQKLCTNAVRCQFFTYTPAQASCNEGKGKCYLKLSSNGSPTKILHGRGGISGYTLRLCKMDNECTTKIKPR
Target sequence (P03951 388-625 limits assumed): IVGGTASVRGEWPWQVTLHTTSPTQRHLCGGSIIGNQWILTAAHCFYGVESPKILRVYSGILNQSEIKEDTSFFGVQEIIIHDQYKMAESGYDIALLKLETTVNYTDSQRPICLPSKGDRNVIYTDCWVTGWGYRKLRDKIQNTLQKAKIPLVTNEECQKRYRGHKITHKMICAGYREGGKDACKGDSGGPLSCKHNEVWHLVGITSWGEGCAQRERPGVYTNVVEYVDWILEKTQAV
FXIIa inh: blocks human coagulation factor XIIa protease activity. inhibition, % at 5 µM. 0.3% of 220,000 active. purified FXIIa, Boc-QGR-AMC fluorogenic substrate, 2 h; in the data active means inhibition above about 40%;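 further: 0% = enzyme with no compound and 100% = blank without enzyme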
hK5 inh: kallikrein 5 (human) inhibition; Q9Y337; recombinant hK5, fluorogenic AMC substrate cleavage; inhibition, % at 5 µM; 0.59% of 210,000 active; AID 873;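 active means inhibition of 40% or more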;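 further: 0% = enzyme controls without compound and 100% = no-enzyme blanks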
* = called active by the depositor; ? = inconclusive; . = not tested or not shown.

SMILES	Hep lipid drop	Calb biofilm kill	Thrombin inh	FXIa inh	FXIIa inh	hK5 inh
C=CCSc1nc2sc3c(c2c(=O)[nH]1)CC(C)(CC)OC3 (stereo not drawn)	0	.	.	.	.	.
O=C(CN(Cc1cccs1)C(=O)CNS(=O)(=O)c1ccccc1)NCc1ccco1	-8	.	5	-12	-2	89*
COC(=O)[C@H](Cc1c[nH]c2ccccc12)NC(=O)Nc1ccccc1OC	-11	15	-6	-11	-3	6
CCOC(=O)N1CCN(C(=O)c2cc3cc(Cl)ccc3[nH]2)CC1	-9	.	.	.	.	.
Clc1ccccc1Cn1nnc2c(NCCN3CCOCC3)ncnc21	-2	.	26	47*	11	23
Nc1nc2ccccc2n1CCOc1ccc(F)cc1	-13	.	.	.	.	.
Cc1sc2nc(N)sc2c1C	.	.	-5	1	10	63*
CCOc1ccc(Cn2ccnc2)cc1[N+](=O)[O-]	-7	12	14	10	15	115*
O=C1NC2(CCCCC2)NN1c1ccccc1	10	.	48*	-13	0	-17
COc1ccc(/C=C/C(=O)N2CCN(S(=O)(=O)c3ccccc3)CC2)cc1OC	-3	5	25	34	22	48*
COc1ccc(Cl)cc1NC(=O)CCc1ccccc1	-14	.	-5	1	1	-4
CCc1ccc(NC2CC(=O)N(c3ccc(OC)cc3OC)C2=O)cc1 (stereo not drawn)	2	.	43*	-18	-4	-21
O=C(Cc1ccccc1)NC(NC(=S)Nc1cc(Cl)ccc1Cl)C(Cl)(Cl)Cl (stereo not drawn)	.	.	16	20	103*	18
COc1cc(/C=N/N2CCN(C3c4ccccc4-c4ccccc43)CC2)ccc1O	4	.	-3	-8	2	-23
CC1(C)Oc2ccc3ccc(=O)oc3c2/C(=C/Nc2cccc(O)c2)C1=O	-3	3	-11	0	-2	-2
CCCn1c(SCC(=O)c2ccc3c(c2)NC(=O)CO3)nc2ccccc21	2	11	-5	-2	2	-7
Cc1cc(NS(=O)(=O)c2ccc(NC(=O)CSc3nnc(-c4ccco4)n3N)cc2)nc(C)n1	21	5	62*	-8	-8	29
CCN1/C(=C/c2ccc3cccc(C)c3[n+]2CC)Sc2ccccc21	.	.	40	13	28	51*
Cc1ccc(NC(=O)NCc2ccc3c(c2)OCO3)cc1	4	.	2	6	75*	6
CCNC(=O)CSc1nc2ccccc2c(=O)n1-c1cccc(OC)c1	-12	14	-1	0	6	16
COc1ccc(N(CC(=O)N2CCc3ccccc3C2)S(C)(=O)=O)cc1Cl	2	.	.	.	.	.
CCOc1ccc(/C=C2/SC(=S)N(n3c(C)ccc3C)C2=O)cc1	17	.	-3	1	4	25
Cc1ccc(S(=O)(=O)n2nc(C)cc2C)cc1	-6	.	27	1	1	43*
CC(=O)c1cn(CCOc2ccc(F)cc2)c2ccccc12	-18	.	.	.	.	.
CC(=O)c1c(C)[nH]c(C(=O)OCC(=O)Nc2sc3c(c2C#N)CCC(C)C3)c1C (stereo not drawn)	-13	18	-1	0	10	-1
SMILES	Hep lipid drop	Calb biofilm kill	Thrombin inh	FXIa inh	FXIIa inh	hK5 inh
Nn1c(Cc2cccc3ccccc23)nnc1SCCOc1ccc(F)cc1	-2	3	28	21	41*	27
CCOc1cc(S(=O)(=O)NCCc2ccc(OC)c(OC)c2)c(OCC)cc1-n1cnnn1	-27	.	-1	-6	12	-23
O=C(OCCCC(=O)N1CCOCC1)c1ccccc1	.	.	5	-3	18	42*
Cc1cccc(N/C(=N/S(=O)(=O)c2ccccc2)c2ccccc2)n1	-8	.	.	.	.	.
Cc1c(C#N)c(O)n(CCO)c(=O)c1N=Nc1ccccc1	14	23	-4	6	7	5
Clc1ccc(C2CSc3c4ncnc-4ncn32)cc1 (stereo not drawn)	-3	14	8	19	35	46*
c1cc(CNC2=NCCCCC2)ccn1	3	.	11	4	26	65*
CN1C(C(=O)Nc2cccc(O)c2)=CC(c2cccs2)=NS1(=O)=O	-40	.	.	.	.	.
O=C(CN1CCCN(Cc2ccc(F)cc2Cl)C1=O)NC1CCCCCCC1	.	.	12	7	24	104*
CC(C)C(=O)Nc1ccc(C(=O)NNC(=S)NC(=O)c2ccco2)cc1	-7	-5	2	2	14	-28
CCn1c(SCC(=O)NC2CC2)nnc1-c1cccc(OC)c1	5	.	.	.	.	.
COc1ccccc1NC(=O)NC1CCCCCCC1	23	.	.	.	.	.
CC1CN(C(=O)CCS(=O)(=O)c2ccccc2)CC(C)O1 (stereo not drawn)	21	.	.	.	.	.
CS(=O)(=O)c1ccc2nc(NC(=O)C3COc4ccccc4O3)sc2c1 (stereo not drawn)	.	.	18	3	17	156*
COC(=O)CCC(=O)Nc1nnc(C(F)(F)F)s1	?	.	1	-1	14	-2
CCCN(Cc1cc2cc(C)ccc2[nH]c1=O)C(=O)c1cccc([N+](=O)[O-])c1	-3	26	-3	2	7	-2
Cc1cc2ncn(C(=O)c3ccc4c(c3)OCO4)c2cc1C	.	.	41*	18	-8	6
COc1ccccc1NC(=O)c1sc2ncn(Cc3cccc(C)c3)c(=O)c2c1C	-8	.	100*	7	6	44*
Cc1cccn2c(=O)c3cc(C(=O)NC4CCCC4)c(=N)n(CCCN4CCOCC4)c3nc12	8	.	.	.	.	.
CCCCn1c(N)c(N(CC)C(=O)c2ccc(Cl)c(Cl)c2)c(=O)[nH]c1=O	-14	.	.	.	.	.
COCCNC(=O)c1ccc(C2SCC(=O)N2CCc2ccccc2)cc1 (stereo not drawn)	-3	.	.	.	.	.
Nc1nc(SCC(=O)NC2CCCCC2)n[nH]1	3	.	.	.	.	.
O=C1CC(O)(C(F)(F)F)Oc2c1ccc1ccccc21 (stereo not drawn)	0	.	30	8	15	93*
CCOC(=O)n1c(=O)n(Cc2c(Cl)cccc2Cl)c2ccccc21	.	.	6	2	14	42*
COc1ccc(-n2c(N)c(C(=O)Nc3c(C)n(C)n(-c4ccccc4)c3=O)c3nc4ccccc4nc32)cc1	19	28	-4	6	8	4
COc1ccc(NC(=O)Nc2cc(C)ccc2OC)cc1	-4	.	6	2	-2	-27
NS(=O)(=O)c1ccc(NNC(=O)c2sccc2Cl)cc1	-9	12	30	22	41*	29
Cn1c(Sc2ccc(C(F)(F)F)cc2[N+](=O)[O-])nnc1-c1ccccc1	.	.	25	16	29	51*
